The values below come from ChEMBL document CHEMBL3596123, “Identification of pyrazine-based TrkA inhibitors: design, synthesis, evaluation, and computational modeling studies” (Medchemcomm, 2014).

Test [1] deals with T1, High affinity nerve growth factor receptor (Homo sapiens, UniProt P04629). As to the kind of experiment: Inhibition of human recombinant TrkA at 20 uM using ATP and 5FAM tagged TrkA peptide substrate incubated for 60 mins by microfluidics assay. A digest of the protocol: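 TrkA enzyme at 2 nM, preincubated with inhibitor 60 min with shaking in HEPES kinase buffer (MgCl2, DTT, Brij-35, Tween 20), then ATP (190 µM running) and 5FAM-labelled TrkA peptide (1.5 µM) added. Run to 10–20% conversion in no-inhibitor wells. Product/substrate peaks separated by microfluidic mobility-shift read. Single point at 20 µM inhibitor, quadruplicate.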
Target sequence in this assay (P04629 33-796 limits assumed): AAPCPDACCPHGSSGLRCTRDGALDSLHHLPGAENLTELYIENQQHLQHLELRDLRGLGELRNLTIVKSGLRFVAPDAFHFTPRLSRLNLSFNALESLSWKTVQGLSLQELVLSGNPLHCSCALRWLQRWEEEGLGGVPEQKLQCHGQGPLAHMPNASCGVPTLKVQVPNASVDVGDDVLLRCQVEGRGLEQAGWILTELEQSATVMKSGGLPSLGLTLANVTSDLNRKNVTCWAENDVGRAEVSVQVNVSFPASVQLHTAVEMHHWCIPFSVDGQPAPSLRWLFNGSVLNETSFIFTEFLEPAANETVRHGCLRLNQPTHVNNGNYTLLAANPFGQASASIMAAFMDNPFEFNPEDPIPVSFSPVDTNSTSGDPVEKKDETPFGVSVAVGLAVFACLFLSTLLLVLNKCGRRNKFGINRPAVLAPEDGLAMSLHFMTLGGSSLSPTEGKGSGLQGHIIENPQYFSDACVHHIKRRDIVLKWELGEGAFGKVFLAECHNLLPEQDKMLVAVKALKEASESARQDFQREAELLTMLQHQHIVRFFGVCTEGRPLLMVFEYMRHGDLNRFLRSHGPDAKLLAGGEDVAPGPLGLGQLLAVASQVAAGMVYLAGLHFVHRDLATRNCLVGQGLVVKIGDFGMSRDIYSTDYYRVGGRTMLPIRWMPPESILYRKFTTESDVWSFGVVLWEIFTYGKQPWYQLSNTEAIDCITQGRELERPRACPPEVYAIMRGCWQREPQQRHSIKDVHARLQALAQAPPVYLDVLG

Test [2] addresses T1, High affinity nerve growth factor receptor. As to the kind of experiment: Inhibition of human recombinant TrkA using ATP and 5FAM tagged TrkA peptide substrate incubated for 60 mins by microfluidics assay. In outline:
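TrkA enzyme at 2 nM, preincubated 60 min with inhibitor in HEPES/MgCl2/DTT kinase buffer. Reaction started with ATP 190 µM and 5FAM-TrkA peptide 1.5 µM (running). Twelve-point half-log series, 0.2 mM–0.632 nM final. Stopped at 10–20% conversion of uninhibited control. Phospho-product separated by microfluidic read. Curves fit to one-phase exponential decay, IC50 from the half-life, duplicate, mean ± SD.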
Target sequence in this assay (P04629 whole entry): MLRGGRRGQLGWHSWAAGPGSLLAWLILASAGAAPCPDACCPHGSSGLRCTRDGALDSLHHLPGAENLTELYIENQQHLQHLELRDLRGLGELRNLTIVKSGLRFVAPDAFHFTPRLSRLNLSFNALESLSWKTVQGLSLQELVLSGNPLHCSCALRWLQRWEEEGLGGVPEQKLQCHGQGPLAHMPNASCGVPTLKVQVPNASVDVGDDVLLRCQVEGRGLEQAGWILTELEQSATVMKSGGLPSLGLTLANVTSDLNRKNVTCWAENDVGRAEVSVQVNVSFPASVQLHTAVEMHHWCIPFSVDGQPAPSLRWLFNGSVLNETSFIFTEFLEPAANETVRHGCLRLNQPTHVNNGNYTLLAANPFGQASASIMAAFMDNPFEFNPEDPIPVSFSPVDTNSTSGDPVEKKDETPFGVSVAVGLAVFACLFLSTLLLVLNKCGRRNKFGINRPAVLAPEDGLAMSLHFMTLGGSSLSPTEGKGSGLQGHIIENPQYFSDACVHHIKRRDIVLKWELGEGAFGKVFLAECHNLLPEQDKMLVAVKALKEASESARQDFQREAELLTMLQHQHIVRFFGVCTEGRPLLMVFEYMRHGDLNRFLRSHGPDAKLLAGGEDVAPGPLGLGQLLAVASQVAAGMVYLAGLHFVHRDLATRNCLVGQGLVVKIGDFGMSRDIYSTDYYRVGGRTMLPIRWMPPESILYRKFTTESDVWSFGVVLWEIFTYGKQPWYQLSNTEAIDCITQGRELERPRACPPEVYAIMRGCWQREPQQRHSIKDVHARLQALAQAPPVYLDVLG

The target in a further test is T2, Ephrin type-B receptor 2 (Homo sapiens, UniProt P29323).
T2 sequence (P29323 whole entry): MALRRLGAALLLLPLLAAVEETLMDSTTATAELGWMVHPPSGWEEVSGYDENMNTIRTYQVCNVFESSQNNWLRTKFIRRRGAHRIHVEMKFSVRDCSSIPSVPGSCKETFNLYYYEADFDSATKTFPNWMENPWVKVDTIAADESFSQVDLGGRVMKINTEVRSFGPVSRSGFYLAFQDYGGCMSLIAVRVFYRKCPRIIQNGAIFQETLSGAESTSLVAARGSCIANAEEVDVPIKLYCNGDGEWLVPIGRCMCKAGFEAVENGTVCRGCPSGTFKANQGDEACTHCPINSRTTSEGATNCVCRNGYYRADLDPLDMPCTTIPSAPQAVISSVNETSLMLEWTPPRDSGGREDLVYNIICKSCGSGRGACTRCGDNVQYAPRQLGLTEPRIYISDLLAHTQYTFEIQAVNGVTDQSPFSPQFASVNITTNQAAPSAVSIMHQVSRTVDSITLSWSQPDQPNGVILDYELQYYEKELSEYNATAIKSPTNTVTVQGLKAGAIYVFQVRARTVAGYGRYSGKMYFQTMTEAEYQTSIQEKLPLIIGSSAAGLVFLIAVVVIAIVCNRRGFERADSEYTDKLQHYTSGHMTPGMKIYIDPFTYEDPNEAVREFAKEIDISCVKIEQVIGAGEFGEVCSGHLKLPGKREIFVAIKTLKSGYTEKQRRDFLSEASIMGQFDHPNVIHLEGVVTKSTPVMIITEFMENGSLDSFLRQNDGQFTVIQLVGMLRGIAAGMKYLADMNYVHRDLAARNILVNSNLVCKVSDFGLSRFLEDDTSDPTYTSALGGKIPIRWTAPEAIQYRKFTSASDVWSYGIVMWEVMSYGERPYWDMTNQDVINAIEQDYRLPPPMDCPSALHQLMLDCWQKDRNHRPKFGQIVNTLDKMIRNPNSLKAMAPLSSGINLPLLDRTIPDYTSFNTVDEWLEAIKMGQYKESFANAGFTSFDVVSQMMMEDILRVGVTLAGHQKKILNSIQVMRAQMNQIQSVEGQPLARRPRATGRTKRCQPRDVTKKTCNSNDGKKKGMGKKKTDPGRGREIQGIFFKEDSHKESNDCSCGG
The experiment in a line: Inhibition of EphB2 (unknown origin) using ATP and 5FAM tagged TrkA peptide substrate incubated for 60 mins by microfluidics assay.

Test [3] concerns the target Vascular endothelial growth factor receptor 2 (Homo sapiens, UniProt P35968). The experiment in a line: Inhibition of KDR (unknown origin) using ATP and 5FAM tagged TrkA peptide substrate incubated for 60 mins by microfluidics assay.

pIC50: −log10 of the molar value.

Vascular endothelial growth factor receptor 2, sequence (P35968 whole entry): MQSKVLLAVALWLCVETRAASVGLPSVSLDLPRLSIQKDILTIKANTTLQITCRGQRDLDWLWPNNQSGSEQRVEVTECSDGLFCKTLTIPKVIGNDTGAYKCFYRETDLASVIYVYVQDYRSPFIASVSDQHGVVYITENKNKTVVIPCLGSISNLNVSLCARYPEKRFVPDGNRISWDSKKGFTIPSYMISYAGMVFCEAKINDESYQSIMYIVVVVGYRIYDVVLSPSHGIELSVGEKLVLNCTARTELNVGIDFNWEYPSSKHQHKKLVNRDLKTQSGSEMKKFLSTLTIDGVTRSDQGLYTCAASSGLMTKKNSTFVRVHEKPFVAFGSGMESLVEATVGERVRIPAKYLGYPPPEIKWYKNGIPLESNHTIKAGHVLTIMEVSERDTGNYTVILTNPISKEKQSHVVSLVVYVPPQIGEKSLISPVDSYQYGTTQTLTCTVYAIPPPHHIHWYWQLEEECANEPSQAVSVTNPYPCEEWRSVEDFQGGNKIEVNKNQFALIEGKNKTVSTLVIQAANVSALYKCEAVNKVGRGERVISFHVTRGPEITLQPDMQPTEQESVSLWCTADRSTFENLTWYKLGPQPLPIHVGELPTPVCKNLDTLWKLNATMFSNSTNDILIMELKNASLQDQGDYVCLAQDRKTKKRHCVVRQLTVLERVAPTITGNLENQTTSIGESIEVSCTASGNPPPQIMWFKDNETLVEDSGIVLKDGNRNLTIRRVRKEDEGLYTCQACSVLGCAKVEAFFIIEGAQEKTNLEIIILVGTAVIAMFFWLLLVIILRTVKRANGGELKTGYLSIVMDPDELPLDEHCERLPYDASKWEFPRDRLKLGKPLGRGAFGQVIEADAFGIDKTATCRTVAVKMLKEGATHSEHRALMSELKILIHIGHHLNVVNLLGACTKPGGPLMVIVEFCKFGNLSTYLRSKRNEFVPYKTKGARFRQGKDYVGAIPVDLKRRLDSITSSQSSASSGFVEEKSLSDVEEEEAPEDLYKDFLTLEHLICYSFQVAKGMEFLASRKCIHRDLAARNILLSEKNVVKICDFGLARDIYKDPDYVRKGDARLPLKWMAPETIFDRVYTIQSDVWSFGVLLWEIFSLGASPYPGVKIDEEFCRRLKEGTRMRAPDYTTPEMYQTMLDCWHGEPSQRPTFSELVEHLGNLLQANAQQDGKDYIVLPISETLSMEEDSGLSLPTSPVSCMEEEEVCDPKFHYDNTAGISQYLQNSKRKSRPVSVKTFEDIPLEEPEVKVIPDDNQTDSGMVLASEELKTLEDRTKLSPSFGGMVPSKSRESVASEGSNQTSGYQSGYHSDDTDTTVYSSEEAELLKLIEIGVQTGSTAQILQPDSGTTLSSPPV

Turning to `CC(C)c1ccc(NC(=O)Nc2cccc(Oc3cncc(-c4ccsc4)n3)c2)cc1`, the inhibition in test [1] was 99.2%. Besides, the pIC50 in test [2] is 6.06.
The like results for `CC(C)c1ccc(NC(=O)Nc2cccc(Oc3cncc(-c4ccc(S(C)(=O)=O)cc4)n3)c2)cc1` were, in that order, 96.9% and 6.38.
With `O=C(Nc1cccc(Oc2cncc(-c3ccsc3)n2)c1)Nc1cccc(C(F)(F)F)c1`, the inhibition in test [1] was found to be 96.2%. In test [2], the pIC50 is 5.96.
`CC(C)(C)c1cc(NC(=O)Nc2cccc(Oc3cncc(-c4ccc(S(C)(=O)=O)cc4)n3)c2)no1`: the inhibition in test [1] stood at 96.5%. The negative logarithm of the IC50 (pIC50) in test [2] is 7.04; on Ephrin type-B receptor 2, less than 5.70.
`CC(C)(C)c1ccc(NC(=O)Nc2cccc(Oc3cncc(-c4cncnc4)n3)c2)cc1`: in test [1], the inhibition was determined as 49.6%.
On the same count and under the same terms, for `O=C(Nc1cccc(Oc2cncc(-c3ccc(F)cc3)n2)c1)Nc1cccc(C(F)(F)F)c1` the value was 27.1%; for `COc1ccc(-c2cncc(Oc3cccc(NC(=O)Nc4cc(C(C)(C)C)no4)c3)n2)cc1`, 37.2%.
In the case of `Cn1nc(C(C)(C)C)cc1NC(=O)Nc1cccc(Oc2cncc(-c3ccc(F)cc3)n2)c1`, the inhibition in test [1] amounted to 26.9%.
Consider `CC(C)c1ccc(NC(=O)Nc2cccc(Oc3cncc(-c4cncnc4)n3)c2)cc1`, for which the inhibition in test [1] came to 28.2%.
`COc1ccc(-c2cncc(Oc3cccc(NC(=O)Nc4cc(C(C)(C)C)on4)c3)n2)cc1`: the inhibition in test [1] stood at 98.6%. For the same compound, the pIC50 is 7.33 in test [2], less than 5.70 in test [3] and less than 5.70 at Ephrin type-B receptor 2.
Take `CC(C)(C)c1ccc(NC(=O)Nc2cccc(Oc3cncc(-c4ccc(S(C)(=O)=O)cc4)n3)c2)cc1`: the inhibition in test [1] was 46.7%.
Take `CC(C)c1ccc(NC(=O)Nc2cccc(Oc3cncc(-c4ccc(F)cc4)n3)c2)cc1`: the inhibition in test [1] was determined as 56.9%.
`O=C(Nc1cccc(Oc2cncc(-c3cncnc3)n2)c1)Nc1cccc(C(F)(F)F)c1`: in test [1], the inhibition came out at 69.3%.
For `CC(C)(C)c1ccc(NC(=O)Nc2cccc(Oc3cncc(-c4ccc(F)cc4)n3)c2)cc1`, the inhibition in test [1] was found to be 32.2%.
In the case of `CC(C)(C)c1cc(NC(=O)Nc2cccc(Oc3cncc(-c4ccc(F)cc4)n3)c2)no1`, the inhibition in test [1] came out at 100%. The pIC50 is 7.66 in test [2], less than 5.70 in test [3] and less than 5.70 against Ephrin type-B receptor 2.
For the compound `Cn1cc(-c2cncc(-c3ccc(N)cc3)n2)cn1`, the inhibition in test [1] worked out at 46%.
As for `Cn1cc(-c2cncc(Oc3cccc(NC(=O)Nc4cccc(C(F)(F)F)c4)c3)n2)cn1`, in test [1], the inhibition was 92%. The pIC50 in test [2] was 6.28.
For `CC(C)(C)c1cc(NC(=O)Nc2cccc(Oc3cncc(-c4ccc(F)cc4)n3)c2)on1`, the inhibition in test [1] came out at 47.2%.
For the compound `COc1ccc(-c2cncc(Oc3cccc(NC(=O)Nc4ccc(C(C)(C)C)cc4)c3)n2)cc1`, the inhibition in test [1] stood at 33.8%.
Take `CS(=O)(=O)c1ccc(-c2cncc(Oc3cccc(NC(=O)Nc4cccc(C(F)(F)F)c4)c3)n2)cc1`: the inhibition in test [1] was 90.8%. Also, the negative logarithm of the IC50 (pIC50) in test [2] is 5.77.
In the case of `Cn1nc(C(C)(C)C)cc1NC(=O)Nc1cccc(Oc2cncc(-c3ccc(S(C)(=O)=O)cc3)n2)c1`, the inhibition in test [1] turned out to be 94%. Further, the negative-log IC50 (pIC50) in test [2] is 6.31.
Turning to `CC(C)(C)c1cc(NC(=O)Nc2cccc(Oc3cncc(Cl)n3)c2)no1`, in test [2], the negative logarithm of the IC50 (pIC50) is less than 4.00.
As to `Cn1nc(C(C)(C)C)cc1NC(=O)Nc1cccc(Oc2cncc(-c3ccsc3)n2)c1`, the inhibition in test [1] was determined as 26.8%.
Take `Cn1cc(-c2cncc(Oc3cccc(NC(=O)Nc4cc(C(C)(C)C)on4)c3)n2)cn1`: the inhibition in test [1] is 101%. In addition, the pIC50 in test [2] is 7.62.
In the case of `Nc1ccc(-c2cncc(-c3ccsc3)n2)cc1`, the inhibition in test [1] was determined as 17%.
As to `Cn1cc(-c2cncc(-c3ccc(NC(=O)Nc4cc(C(C)(C)C)nn4C)cc3)n2)cn1`, the inhibition in test [1] stood at 99.7%. Besides, the pIC50 in test [2] was 7.92.
Consider `O=C(Nc1cccc(Oc2cncc(Cl)n2)c1)Nc1cccc(C(F)(F)F)c1`, for which the pIC50 in test [2] was 5.46.
On to `COc1ccc(-c2cncc(Oc3cccc(NC(=O)Nc4cccc(C(F)(F)F)c4)c3)n2)cc1`, for which the inhibition in test [1] was determined as 95.5%. Besides, the pIC50 in test [2] was 5.80.
As to `CC(C)(C)c1cccc(NC(=O)Nc2cccc(Oc3cncc(Cl)n3)c2)c1`, the pIC50 in test [2] is less than 4.00.
In the case of `Cn1cc(-c2cncc(Oc3cccc(NC(=O)Nc4cc(C(C)(C)C)no4)c3)n2)cn1`, the inhibition in test [1] turned out to be 48.8%.
Consider `Nc1ccc(-c2cncc(Cl)n2)cc1`, for which, in test [1], the inhibition is 47%.
Take `CC(C)(C)c1ccc(NC(=O)Nc2cccc(Oc3cncc(-c4ccsc4)n3)c2)cc1`: the inhibition in test [1] was 27.7%.
Same read-out and setting: for `Nc1ccc(-c2cncc(-c3cncnc3)n2)cc1` the value was 77%; for `CC(C)(C)c1cc(NC(=O)Nc2cccc(Oc3cncc(-c4cncnc4)n3)c2)on1`, 79.4%; for `Cn1cc(-c2cncc(Oc3cccc(NC(=O)Nc4cc(C(C)(C)C)nn4C)c3)n2)cn1`, 61.1%.
For `Cn1cc(-c2cncc(Oc3cccc(NC(=O)Nc4ccc(C(C)(C)C)cc4)c3)n2)cn1`, the inhibition in test [1] is 86.9%.
Regarding `CC(C)(C)c1cc(NC(=O)Nc2cccc(Oc3cncc(-c4ccsc4)n3)c2)no1`, the inhibition in test [1] was 100%. Further, the pIC50 is 7.41 in test [2], less than 5.70 in test [3] and less than 5.70 against Ephrin type-B receptor 2.
Regarding `COc1ccc(-c2cncc(Oc3cccc(NC(=O)Nc4ccc(C(C)C)cc4)c3)n2)cc1`, the inhibition in test [1] turned out to be 98%. For the same compound, the pIC50 in test [2] is 6.42.
On to `CC(C)(C)c1cc(NC(=O)Nc2cccc(Oc3cncc(-c4ccsc4)n3)c2)on1`, for which, in test [1], the inhibition came to 69%.
As for `COc1ccc(-c2cncc(Oc3cccc(NC(=O)Nc4cc(C(C)(C)C)nn4C)c3)n2)cc1`, the inhibition in test [1] amounted to 15.5%.
`CC(C)c1ccc(NC(=O)Nc2cccc(Oc3cncc(-c4cnn(C)c4)n3)c2)cc1`: the inhibition in test [1] was determined as 56.3%.

The term inhibition denotes the relative decrease from the control value, in per cent. The term pIC50 denotes the negative decadic logarithm of the IC50, by convention in mol/L.
